Experimental data of several laboratories.
Compare with care: the assays were run in different laboratories.
Target: Protein kinase C theta type (PRKCQ, Homo sapiens, UniProt Q04759)

Structure (SMILES) | effect on | mode | method | tested at | endpoint | result
CC(C)(C)c1cc(C=C(C#N)C#N)cc(Br)c1O | enzyme activity | inhibitor |  | 0.5 µM | remaining activity | 98%
Cc1nn(C)cc1-c1nc2c(N3CCN(Cc4ccc(Cl)cc4)CC3)c(Cl)cnc2[nH]1 | binding |  | competition with immobilised ligand | 1 µM | remaining binding | 100%
N#CC1(c2ccccn2)CCN(Cc2cc(C(=O)O)c(=O)n3ccccc23)CC1 | cell-free assay |  | competition with immobilised ligand | 1 µM | remaining binding | 96%
C#Cc1n[nH]c2c(-c3cn(C(C)c4ccccn4)c(=O)[nH]c3=O)cc(F)cc12 (stereo not shown) | enzyme activity | inhibitor |  | 1 µM | inhibition | 1.2%
Cn1cc(-c2cc(F)cc(N3CCn4c(cc5c4CCCC5)C3=O)c2CO)cc(Nc2ccc(N3CCN(C4COC4)CC3)cn2)c1=O | enzyme activity | inhibitor |  | 0.1 µM | inhibition | 0%
COc1ncccc1-c1cnn2ccc(N3CCN(C(=O)OC(C)C)CC3)nc12 | binding |  | competition with immobilised ligand | 1 µM | remaining binding | 100%
Cn1cncc1[C@@](O)(COc1ccc(C#N)cc1-c1ccc(OC(F)(F)F)cc1)c1ccc(C#N)cc1 | cell-free assay |  | competition with immobilised ligand | 1 µM | remaining binding | 100%
Nc1ncc(-c2nc(N3CCOCC3)nc(N3CCOCC3)n2)c(C(F)F)n1 | cell-free assay |  | competition with immobilised ligand | 10 µM | remaining binding | 37%
Cn1cc(-c2cccc(N3CCc4c(sc5c4CC(C)(C)C5)C3=O)c2CO)cc(Nc2ccncn2)c1=O | enzyme activity | inhibitor |  | 1 µM | inhibition | -5%
O=c1[nH]c2ccccc2n1C1CCN(Cc2ccc(-c3[nH]c4cc5ncnc5cc4nc3-c3ccccc3)cc2)CC1 | cell-free assay |  |  | 0.5 µM | remaining signal | 96.4%
